Assay type in all cases: ADME
Data set [1] is described as follows: Drug metabolism in Sprague-Dawley rat liver microsomes assessed as CYP450-mediated 2-[[2-(aminomethyl)-3-(3,5-dibromophenyl)-2-[(3,5-dibromophenyl)methyl]propanoyl]amino]acetic acid formation incubated up to 3 hrs in presence of NADPH regenerating system by RP-HPLC-MS analysis. An outline of the steps: (§1)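 Substrate at 1 µL of 100 µM aqueous stock in 100 mM potassium phosphate, pH 7.4, with NADPH regenerating system. Pooled male Sprague–Dawley rat liver microsomes (20 mg/mL stock) added, then incubated at 37 °C. Sampled at 0–180 min and quenched with cold methanol containing propranolol internal standard. Analysed by RP-HPLC–HRMS in positive ESI mode. Metabolites confirmed by HCD MS2. Triplicate incubations.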
(Liver microsomes are a subcellular fraction often used to study metabolism.)

Data set [2] in a line: Drug metabolism in Sprague-Dawley rat liver microsomes assessed as CYP450-mediated 2-[[2-(aminomethyl)-3-[3,5-bis(trifluoromethyl)phenyl]-2-[[3,5-bis(trifluoromethyl)phenyl]methyl]propanoyl]amino]acetic acid formation incubated up to 3 hrs in presence of NADPH regenerating system by RP-HPLC-MS analysis. The gist of the method: as §1
Data set [3] can be described thus: Drug metabolism in Sprague-Dawley rat liver microsomes assessed as CYP450-mediated 4-[2-(aminomethyl)-3-[3,5-bis(trifluoromethyl)phenyl]-2-(4,5-dihydrooxazol-3-ium-2-yl)propyl]-2,6-bis(trifluoromethyl)phenol formation incubated up to 3 hrs in presence of NADPH regenerating system by RP-HPLC-MS analysis. An outline of the steps:
as §1

Data set [4] in a line: Drug metabolism in Sprague-Dawley rat liver microsomes assessed as CYP450-mediated N-(2-aminoethyl)-2-(aminomethyl)-2-[(3,5-bis(trifluoromethyl)phenyl)methyl]-3-(4-hydroxy-3,5-bis(trifluoromethyl)phenyl)propanamide formation incubated up to 3 hrs in presence of NADPH regenerating system by RP-HPLC-MS analysis. An outline of the steps:
as §1

Molecules are shown by their SMILES.

On to `NCCNC(=O)C(CN)(Cc1cc(Br)cc(Br)c1)Cc1cc(Br)cc(Br)c1`, for which the Drug metabolism result in data set [1] was “Metabolite_Notdetected”.

For `NCCNC(=O)C(CN)(Cc1cc(C(F)(F)F)cc(C(F)(F)F)c1)Cc1cc(C(F)(F)F)cc(C(F)(F)F)c1`, the Drug metabolism result in data set [2], in data set [3] and in data set [4] was “Metabolite_Notdetected” throughout.

These data come from ChEMBL document CHEMBL4311965, “Antimicrobial activity of amphipathic α,α-disubstituted β-amino amide derivatives against ESBL - CARBA producing multi-resistant bacteria; effect of halogenation, lipophilicity and cationic character” (Eur J Med Chem, 2019).
